Laboratory results taken from ChEMBL document CHEMBL1134320, “Structure of protein tyrosine phosphatase 1B in complex with inhibitors bearing two phosphotyrosine mimetics” (J Med Chem, 2001).
Blank lines part the entries; values can stand above or below the compound they belong to.

Key:
[1] = target: T1, Tyrosine-protein phosphatase non-receptor type 4 (Homo sapiens) (UniProt P29074); assay: Inhibitory activity against Protein tyrosine phosphatase PTPmeg-1 at 500 uM
T1 sequence (whole entry): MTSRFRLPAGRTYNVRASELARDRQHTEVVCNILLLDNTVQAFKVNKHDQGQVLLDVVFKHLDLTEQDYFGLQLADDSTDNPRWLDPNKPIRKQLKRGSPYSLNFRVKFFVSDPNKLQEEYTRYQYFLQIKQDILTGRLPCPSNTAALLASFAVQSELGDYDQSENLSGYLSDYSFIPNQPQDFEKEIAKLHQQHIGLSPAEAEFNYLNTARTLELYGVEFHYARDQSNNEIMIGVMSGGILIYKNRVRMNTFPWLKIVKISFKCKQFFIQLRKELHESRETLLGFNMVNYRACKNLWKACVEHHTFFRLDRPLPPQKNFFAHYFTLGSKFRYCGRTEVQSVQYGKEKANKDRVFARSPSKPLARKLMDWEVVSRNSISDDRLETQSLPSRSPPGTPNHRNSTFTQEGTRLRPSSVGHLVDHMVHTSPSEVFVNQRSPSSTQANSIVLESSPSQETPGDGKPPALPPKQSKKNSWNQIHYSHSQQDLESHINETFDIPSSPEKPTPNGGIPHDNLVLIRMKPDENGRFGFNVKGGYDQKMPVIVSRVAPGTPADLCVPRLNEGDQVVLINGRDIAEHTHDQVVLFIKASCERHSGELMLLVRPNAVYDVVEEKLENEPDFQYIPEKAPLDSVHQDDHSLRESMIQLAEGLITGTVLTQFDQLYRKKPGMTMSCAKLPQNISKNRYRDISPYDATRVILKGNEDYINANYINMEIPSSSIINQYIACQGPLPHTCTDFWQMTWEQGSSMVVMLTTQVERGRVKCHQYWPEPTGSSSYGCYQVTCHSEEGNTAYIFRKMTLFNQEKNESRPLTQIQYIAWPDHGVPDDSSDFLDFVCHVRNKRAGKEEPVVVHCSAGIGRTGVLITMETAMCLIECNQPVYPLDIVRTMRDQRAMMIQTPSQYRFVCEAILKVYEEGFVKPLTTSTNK
Method in brief: (§1)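 Percent inhibition was measured at the single inhibitor concentration given in the line, using the FDP fluorogenic substrate at about each enzyme's KM. For CDC25a, flag-tagged protein was made in Sf9 cells (moi 5, 27 °C, 72 h) and purified on anti-flag resin to over 80% purity.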

[2] = target: T1, Tyrosine-protein phosphatase non-receptor type 4 (Homo sapiens); assay: Inhibitory activity against Protein tyrosine phosphatase PTPmeg-1 at 250 uM; method in brief: as §1
[3] = target: T2, M-phase inducer phosphatase 1 (Homo sapiens) (UniProt P30304); assay: Inhibitory activity against Protein tyrosine phosphatase cell division cycle 25A at 250 uM; method in brief: as §1
T2 sequence (whole entry): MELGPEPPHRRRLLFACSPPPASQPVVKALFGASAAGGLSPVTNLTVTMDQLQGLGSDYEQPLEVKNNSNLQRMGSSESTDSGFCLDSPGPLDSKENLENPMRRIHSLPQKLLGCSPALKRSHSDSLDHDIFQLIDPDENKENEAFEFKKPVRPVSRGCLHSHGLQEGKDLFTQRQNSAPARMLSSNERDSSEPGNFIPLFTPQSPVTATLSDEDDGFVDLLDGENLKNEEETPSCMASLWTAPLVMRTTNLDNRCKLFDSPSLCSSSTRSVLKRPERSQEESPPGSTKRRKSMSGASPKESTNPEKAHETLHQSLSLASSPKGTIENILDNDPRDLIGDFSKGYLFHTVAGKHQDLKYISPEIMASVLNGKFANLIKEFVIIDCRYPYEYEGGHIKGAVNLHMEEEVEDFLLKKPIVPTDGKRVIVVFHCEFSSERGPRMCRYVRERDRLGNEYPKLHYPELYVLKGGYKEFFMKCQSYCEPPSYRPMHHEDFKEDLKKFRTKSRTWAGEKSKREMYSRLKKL

[4] = target: T1, Tyrosine-protein phosphatase non-receptor type 4 (Homo sapiens); assay: Inhibitory activity against Protein tyrosine phosphatase PTPmeg-1 at 380 uM; method in brief: as §1
[5] = target: T2, M-phase inducer phosphatase 1 (Homo sapiens); assay: Inhibitory activity against Protein tyrosine phosphatase cell division cycle 25A at 250 uM

inhibition [1]: 30%
Structure (SMILES): O=P(O)(O)C(F)(F)c1ccc(COc2ccccc2OCc2ccc(C(F)(F)P(=O)(O)O)cc2)cc1

inhibition [2]: 2% | inhibition [3]: 13%
Structure (SMILES): O=P(O)(O)C(F)(F)c1ccc(COCCOCc2ccc(C(F)(F)P(=O)(O)O)cc2)cc1

inhibition [4]: 30%
Structure (SMILES): O=P(O)(O)C(F)(F)c1ccc(COc2cccc(OCc3ccc(C(F)(F)P(=O)(O)O)cc3)c2)cc1

inhibition [5]: 16% | inhibition [2]: 9%
Structure (SMILES): O=P(O)(O)C(F)(F)c1ccc(CCCCc2ccc(C(F)(F)P(=O)(O)O)cc2)cc1
